Experimental data as given in ChEMBL document CHEMBL1123497, “Structure-activity studies of 4,6-disubstituted 2-(morpholinocarbonyl)furo[3,2-b]indole derivatives with analgesic and antiinflammatory activities” (1986).

How the values were obtained:
Assay type in all cases: functional
Rattus norvegicus [1] = assay: Antiinflammatory activity by Carrageenan edema assay in rats; parameters: concentration or dose not given beside the values; unit not given here
In short: (§1)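 Groups of six male Wistar rats (130–170 g) were dosed orally 60 min before a subplantar injection of 0.5% λ-carrageenin suspension (0.1 mL/rat) into the left hind paw. Foot volume was measured every 60 min for 360 min, and % swelling was compared with controls. ED50 and 95% confidence limits came from Litchfield–Wilcoxon. Screening used % edema inhibition at 100 mg/kg po.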

Mus musculus [2] = organism: Mus musculus; assay: Analgesic activity by acetic acid writhing assay in mice; parameters: concentration or dose not given beside the values
In short: (§2)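 Mice received drug orally 30 min before an ip injection of 0.7% acetic acid (10 mL/kg). Writhes were counted 10–20 min after injection, and % inhibition was taken against a control group. ED50 and 95% confidence limits came from the Litchfield–Wilcoxon method.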

Mus musculus [3] = organism: Mus musculus; assay: Inhibition of acetic acid induced writhing in mice.; in short: as §2
Rattus norvegicus [4] = organism: Rattus norvegicus; assay: Compound was evaluated for analgesic activity in Randall-Selitto test in normal foot rats
Rattus norvegicus [5] = organism: Rattus norvegicus; assay: Compound was evaluated for analgesic activity in Randall-Selitto test in inflamed foot rats
In short: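 Groups of six male Wistar rats (90–110 g) received 20% yeast suspension (0.1 mL/rat) subplantar into the right hind paw, then oral drug 120 min later. Pain threshold was read every 60 min for 240 min. A rise of more than 50% over the control group counted as positive. ED50 and 95% confidence limits came from Litchfield–Wilcoxon.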

Mus musculus [6] = organism: Mus musculus; assay: Compound was evaluated for analgesic activity in Pressure test in mice
In short: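 Groups of 10 male ddY mice (19–24 g) were dosed orally, and pain threshold to pressure was measured every 30 min for 120 min. A postdrug threshold raised more than 50% over the predrug value counted as positive. ED50 and 95% confidence limits came from Litchfield–Wilcoxon.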

Rattus norvegicus [7] = assay: Compound was evaluated for antiinflammatory activity in rats by carrageenan edema test; in short: as §1
Rattus norvegicus [8] = organism: Rattus norvegicus; assay: Compound was evaluated for antipyretic activity in rats by yeast induced fever test
In short: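 Groups of six male Wistar rats (190–210 g) received 7.5% yeast suspension sc (10 mL/kg). Rats whose temperature rose by more than 1 °C were dosed orally 180 min later. Body temperature was recorded automatically every 60 min for 360 min, and % inhibition was compared with controls. ED50 and 95% confidence limits came from Litchfield–Wilcoxon.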

Rattus norvegicus [9] = organism: Rattus norvegicus; assay: Compound was evaluated for analgesic activity in Adjuvant-induced arthritic pain test in rats
In short: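 Groups of six male SD rats (160–200 g) received 0.5% Mycobacterium butyricum suspension (0.1 mL/rat) intradermally into the distal tail. After 15–18 days, rats that vocalized on gentle flexion were dosed orally, and the pain response was checked every 60 min for 300 min. Absence of response counted as positive. ED50 and 95% confidence limits came from Litchfield–Wilcoxon.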

Compound: COC(=O)n1c2cc(C)ccc2c2oc(C(=O)N3CCOCC3)cc21
- Inhibition (Rattus norvegicus [1]): 2
- Inhibition (Mus musculus [2]): 1%

Compound: CCCCC(=O)n1c2cc(C(F)(F)F)ccc2c2oc(C(=O)N3CCOCC3)cc21
- Inhibition (Rattus norvegicus [1]): 3
- Inhibition (Mus musculus [2]): 3%
- ED50 (Mus musculus [3]): 34.5 mg/kg

Compound: CCCCCCCCn1c2cc(C(F)(F)F)ccc2c2oc(C(=O)N3CCOCC3)cc21
- Inhibition (Rattus norvegicus [1]): 3

Compound: CC(C)COC(=O)n1c2cc(F)ccc2c2oc(C(=O)N3CCOCC3)cc21
- Inhibition (Rattus norvegicus [1]): 1
- Inhibition (Mus musculus [2]): 2%

Compound: CCCCOC(=O)n1c2cc(C(F)(F)F)ccc2c2oc(C(=O)N3CCOCC3)cc21
- Inhibition (Rattus norvegicus [1]): 3
- Inhibition (Mus musculus [2]): 3%
- ED50 (Mus musculus [3]): 21.4 mg/kg

Compound: CC(C)COC(=O)n1c2cc(C(F)(F)F)ccc2c2oc(C(=O)N3CCOCC3)cc21
- Inhibition (Rattus norvegicus [1]): 2
- Inhibition (Mus musculus [2]): 2%

Compound: CC(C)=CCn1c2cc(C(F)(F)F)ccc2c2oc(C(=O)N3CCOCC3)cc21
- Inhibition (Rattus norvegicus [1]): 3
- Inhibition (Mus musculus [2]): 3%
- ED50 (Mus musculus [3]): 10.1 mg/kg

Compound: CCOC(=O)n1c2cc(C(F)(F)F)ccc2c2oc(C(=O)N3CCOCC3)cc21
- Inhibition (Rattus norvegicus [1]): 3
- Inhibition (Mus musculus [2]): 3%
- ED50 (Mus musculus [3]): 35.6 mg/kg

Compound: CCCOC(=O)n1c2cc(F)ccc2c2oc(C(=O)N3CCOCC3)cc21
- Inhibition (Rattus norvegicus [1]): 1
- Inhibition (Mus musculus [2]): 2%

Compound: CCCCOC(=O)n1c2cc(F)ccc2c2oc(C(=O)N3CCOCC3)cc21
- Inhibition (Rattus norvegicus [1]): 1
- Inhibition (Mus musculus [2]): 2%

Compound: CCCCCn1c2cc(C(F)(F)F)ccc2c2oc(C(=O)N3CCOCC3)cc21
- Inhibition (Rattus norvegicus [1]): 3
- Inhibition (Mus musculus [2]): 3%
- ED50 (Mus musculus [3]): 10.9 mg/kg

Compound: COC(=O)n1c2cc(O)ccc2c2oc(C(=O)N3CCOCC3)cc21
- Inhibition (Rattus norvegicus [1]): 1
- Inhibition (Mus musculus [2]): 1%

Compound: CC(C)CCn1c2cc(C(F)(F)F)ccc2c2oc(C(=O)N3CCOCC3)cc21
- Inhibition (Rattus norvegicus [1]): 3
- Inhibition (Mus musculus [2]): 3%
- ED50 (Mus musculus [3]): 5.1 mg/kg

Compound: CCCOC(=O)n1c2ccccc2c2oc(C(=O)N3CCOCC3)cc21
- Inhibition (Rattus norvegicus [1]): 1
- Inhibition (Mus musculus [2]): 1%

Compound: Cc1ccc2c3oc(C(=O)N4CCOCC4)cc3n(C(=O)OC(C)C)c2c1
- Inhibition (Rattus norvegicus [1]): 3
- Inhibition (Mus musculus [2]): 3%
- ED50 (Mus musculus [3]): 26 mg/kg

Compound: CC(C)OC(=O)n1c2cc(C(F)(F)F)ccc2c2oc(C(=O)N3CCOCC3)cc21
- Inhibition (Rattus norvegicus [1]): 3
- Inhibition (Mus musculus [2]): 3%
- ED50 (Mus musculus [3]): 4.7 mg/kg

Compound: CCCCOC(=O)n1c2cc(C)ccc2c2oc(C(=O)N3CCOCC3)cc21
- Inhibition (Rattus norvegicus [1]): 1
- Inhibition (Mus musculus [2]): 2%

Compound: CCCOC(=O)n1c2cc(C(F)(F)F)ccc2c2oc(C(=O)N3CCOCC3)cc21
- Inhibition (Rattus norvegicus [1]): 3
- Inhibition (Mus musculus [2]): 3%
- ED50 (Mus musculus [3]): 34.6 mg/kg

Compound: CCCCCCn1c2cc(C(F)(F)F)ccc2c2oc(C(=O)N3CCOCC3)cc21
- Inhibition (Rattus norvegicus [1]): 3
- Inhibition (Mus musculus [2]): 3%
- ED50 (Mus musculus [3]): 7.7 mg/kg

Compound: CCCCOC(=O)n1c2ccccc2c2oc(C(=O)N3CCOCC3)cc21
- Inhibition (Rattus norvegicus [1]): 1
- Inhibition (Mus musculus [2]): 1%

Compound: CC(C)COC(=O)n1c2cc(Cl)ccc2c2oc(C(=O)N3CCOCC3)cc21
- Inhibition (Rattus norvegicus [1]): 2
- Inhibition (Mus musculus [2]): 2%

Compound: CCOC(=O)n1c2cc(Cl)ccc2c2oc(C(=O)N3CCOCC3)cc21
- Inhibition (Rattus norvegicus [1]): 2
- Inhibition (Mus musculus [2]): 1%

Compound: CCCCCCCn1c2cc(C(F)(F)F)ccc2c2oc(C(=O)N3CCOCC3)cc21
- Inhibition (Rattus norvegicus [1]): 3
- Inhibition (Mus musculus [2]): 3%
- ED50 (Mus musculus [3]): 17.8 mg/kg

Compound: CC(C)OC(=O)n1c2cc(F)ccc2c2oc(C(=O)N3CCOCC3)cc21
- Inhibition (Rattus norvegicus [1]): 1
- Inhibition (Mus musculus [2]): 2%

Compound: CC(C)C(=O)n1c2cc(C(F)(F)F)ccc2c2oc(C(=O)N3CCOCC3)cc21
- Inhibition (Rattus norvegicus [1]): 3
- Inhibition (Mus musculus [2]): 3%
- ED50 (Mus musculus [3]): 7.3 mg/kg

Compound: CC(C)CCCn1c2cc(C(F)(F)F)ccc2c2oc(C(=O)N3CCOCC3)cc21
- Inhibition (Rattus norvegicus [1]): 3
- Inhibition (Mus musculus [2]): 3%
- ED50 (Mus musculus [3]): 6 mg/kg

Compound: CCCCCCCCC(=O)n1c2cc(C(F)(F)F)ccc2c2oc(C(=O)N3CCOCC3)cc21
- Inhibition (Rattus norvegicus [1]): 2
- Inhibition (Mus musculus [2]): 3%

Compound: CC(C)OC(=O)n1c2ccccc2c2oc(C(=O)N3CCOCC3)cc21
- Inhibition (Rattus norvegicus [1]): 2
- Inhibition (Mus musculus [2]): 2%

Compound: Cc1ccc2c3oc(C(=O)N4CCOCC4)cc3n(C(=O)OCC(C)C)c2c1
- Inhibition (Rattus norvegicus [1]): 2
- Inhibition (Mus musculus [2]): 2%

Compound: CCOC(=O)n1c2cc(F)ccc2c2oc(C(=O)N3CCOCC3)cc21
- Inhibition (Rattus norvegicus [1]): 1
- Inhibition (Mus musculus [2]): 1%

Compound: COC(=O)n1c2cc(C(F)(F)F)ccc2c2oc(C(=O)N3CCOCC3)cc21
- Inhibition (Rattus norvegicus [1]): 1
- Inhibition (Mus musculus [2]): 1%

Compound: CCOC(=O)n1c2ccccc2c2oc(C(=O)N3CCOCC3)cc21
- Inhibition (Rattus norvegicus [1]): 1
- Inhibition (Mus musculus [2]): 1%

Compound: CCCCn1c2cc(C(F)(F)F)ccc2c2oc(C(=O)N3CCOCC3)cc21
- Inhibition (Rattus norvegicus [1]): 3
- Inhibition (Mus musculus [2]): 3%
- ED50 (Mus musculus [3]): 29.5 mg/kg

Compound: CC(C)Cn1c2cc(C(F)(F)F)ccc2c2oc(C(=O)N3CCOCC3)cc21
- Inhibition (Rattus norvegicus [1]): 3
- Inhibition (Mus musculus [2]): 2%

Compound: COc1ccc2c3oc(C(=O)N4CCOCC4)cc3n(C(=O)OC(C)C)c2c1
- Inhibition (Rattus norvegicus [1]): 1
- Inhibition (Mus musculus [2]): 2%

Compound: O=C(Cn1c(=O)sc2ccc(Cl)cc21)N1CCN(CCO)CC1 [TIARAMIDE]
- ED50 (Rattus norvegicus [4]): > 160 mg/kg
- ED50 (Rattus norvegicus [5]): 94.6 mg/kg
- ED50 (Mus musculus [6]): 116 mg/kg
- ED50 (Rattus norvegicus [7]): 119 mg/kg
- ED50 (Rattus norvegicus [8]): 171 mg/kg
- ED50 (Rattus norvegicus [9]): 176 mg/kg
- ED50 (Mus musculus [3]): 74 mg/kg

Compound: CCCCOC(=O)n1c2cc(OC)ccc2c2oc(C(=O)N3CCOCC3)cc21
- Inhibition (Rattus norvegicus [1]): 1
- Inhibition (Mus musculus [2]): 2%

Compound: CCCOC(=O)n1c2cc(OC)ccc2c2oc(C(=O)N3CCOCC3)cc21
- Inhibition (Rattus norvegicus [1]): 1
- Inhibition (Mus musculus [2]): 2%

Compound: CC(C)OC(=O)n1c2cc(Cl)ccc2c2oc(C(=O)N3CCOCC3)cc21
- Inhibition (Rattus norvegicus [1]): 3
- Inhibition (Mus musculus [2]): 3%
- ED50 (Mus musculus [3]): 21.4 mg/kg

Compound: COC(=O)n1c2cc(Cl)ccc2c2oc(C(=O)N3CCOCC3)cc21
- Inhibition (Rattus norvegicus [1]): 1
- Inhibition (Mus musculus [2]): 1%

Compound: CCOC(=O)n1c2cc(C)ccc2c2oc(C(=O)N3CCOCC3)cc21
- Inhibition (Rattus norvegicus [1]): 3
- Inhibition (Mus musculus [2]): 2%

Compound: CCOC(=O)n1c2cc(OC)ccc2c2oc(C(=O)N3CCOCC3)cc21
- Inhibition (Rattus norvegicus [1]): 1
- Inhibition (Mus musculus [2]): 1%

Compound: CCCCOC(=O)n1c2cc(Cl)ccc2c2oc(C(=O)N3CCOCC3)cc21
- Inhibition (Rattus norvegicus [1]): 2
- Inhibition (Mus musculus [2]): 3%

Compound: CCCOC(=O)n1c2cc(C)ccc2c2oc(C(=O)N3CCOCC3)cc21
- Inhibition (Rattus norvegicus [1]): 1
- Inhibition (Mus musculus [2]): 2%

Compound: CCCOC(=O)n1c2cc(Cl)ccc2c2oc(C(=O)N3CCOCC3)cc21
- Inhibition (Rattus norvegicus [1]): 2
- Inhibition (Mus musculus [2]): 2%

Compound: CC(C)COC(=O)n1c2ccccc2c2oc(C(=O)N3CCOCC3)cc21
- Inhibition (Rattus norvegicus [1]): 1
- Inhibition (Mus musculus [2]): 1%

Compound: CC(C)CC(=O)n1c2cc(C(F)(F)F)ccc2c2oc(C(=O)N3CCOCC3)cc21
- Inhibition (Rattus norvegicus [1]): 3
- Inhibition (Mus musculus [2]): 3%
- ED50 (Mus musculus [3]): 6 mg/kg

Compound: COC(=O)n1c2cc(OC)ccc2c2oc(C(=O)N3CCOCC3)cc21
- Inhibition (Rattus norvegicus [1]): 1
- Inhibition (Mus musculus [2]): 1%

Compound: CC(C)(C)C(=O)n1c2cc(C(F)(F)F)ccc2c2oc(C(=O)N3CCOCC3)cc21
- Inhibition (Rattus norvegicus [1]): 1
- Inhibition (Mus musculus [2]): 3%

Compound: COc1ccc2c3oc(C(=O)N4CCOCC4)cc3n(C(=O)OCC(C)C)c2c1
- Inhibition (Rattus norvegicus [1]): 1
- Inhibition (Mus musculus [2]): 3%

Compound: CCOC(=O)n1c2cc(O)ccc2c2oc(C(=O)N3CCOCC3)cc21
- Inhibition (Rattus norvegicus [1]): 1
- Inhibition (Mus musculus [2]): 2%

Compound: COC(=O)n1c2cc(F)ccc2c2oc(C(=O)N3CCOCC3)cc21
- Inhibition (Rattus norvegicus [1]): 1
- Inhibition (Mus musculus [2]): 1%
